# Assay results as given in the EternaBench riboswitch data.
# Test system: MS2 coat protein
# Experiment: apparent Kd, MS2 coat protein; higher = weaker binding; RNA-MaP array; FMN 200 µM where present
# Summary of the method: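 Designs on Illumina sequencing-chip clusters, transcribed by stalled E. coli RNA polymerase, were exposed to SNAP-549-labelled MS2 coat protein in doubling steps from 0.7 or 1.5 nM up to 3 µM, without and then with constant ligand. The buffer held 100 mM Tris-HCl pH 7.5, 80 mM KCl, 4 mM MgCl2, BSA, DTT, yeast tRNA and Tween-20. Apparent Kd values are medians of filtered per-cluster binding-curve fits to green signal normalised to red-channel RNA signal and control-cluster median Fmax.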
# [1] = designed as: OFF switch for flavin mononucleotide, no ligand
# [2] = ligand present: flavin mononucleotide, designed as: OFF switch for flavin mononucleotide
# [3] = designed as: ON switch for flavin mononucleotide, no ligand
# [4] = ligand present: flavin mononucleotide, designed as: ON switch for flavin mononucleotide
Sequence,apparent Kd [1],apparent Kd [2],apparent Kd [3],apparent Kd [4]
CAGUCUACAGGAUAUACAUGAGGAUCACCCAUGUAAAUUCACUUUCGGUAGUCUACAUGUAGAAGGGUAGACUG,0.125 µM,0.0388 µM,–,–
CAUCAAAGAAUACCAGGGCAUUAAUGAGAAGGCCAACCACAUGAGGAUCACCCAUGUACGGGAGUGGAGGAUAUCAGUGGGCCG,–,–,0.0525 µM,0.00643 µM
CAUCAGUGAGGAUAUCGGGCCUGUGGCUGCUCAGCCCGGUUCGAGAAGGCACAUGAGGAUCACCCAUGUGACGU,0.0204 µM,0.0468 µM,–,–
CAUCUGUGAGGAUAUGGUGAGUAGUGCCUGAGCGCUGCUCACCAGAAGGCACAUGAGGAUCACCCAUGUAUGAA,0.0526 µM,0.214 µM,–,–
CAUUAAUUGAUUAUUGUAUUUUUACAGGAUAUGUUACAUGAGGAUCACCCAUGUUUAUAUGGGAGACAGAAGGGUAUUUAUAGA,0.355 µM,0.193 µM,–,–
CAUUAUUAUCGAGGAUAUCCUAUUGAAAUUCUGGGAGAAGGCGGACUCAACAUGAGGAUCACCCAUGUGAGACGGGUGCUAGGG,0.0268 µM,0.0252 µM,–,–
CAUUAUUAUCGAGGAUAUCGUAUUGAGAUACUAUGAGAAGGCGGGAUAAACAUGAGGAUCACCCAUGUGAGCCGGAUGCUUGUG,0.0171 µM,0.0148 µM,–,–
CAUUGACAUGAGGAUCACCCAUGUCAGGAUAUGCUUCAUGACACGAAAGUGUCAUGAAGCAGAAGGGACAUGCC,0.0194 µM,0.0318 µM,–,–
CAUUUACAGGGAGGAUAUACAUGAGGAUCACCCAUGUCAUCAUAUGAUAUUUCUUUUGUAUGAGUGUAGAAGGCCCAACUACCA,0.0192 µM,0.0184 µM,–,–
CAUUUGUGAGGAUAUCAGGUGUGCUAGCGUACUGGUACAUCUGAGAAGGCACAUGAGGAUCACCCAUGUUCCUC,0.05 µM,0.312 µM,–,–
CCAAACGGAGGAUAUACAAAUUAAGGAAAAAAACGCGAAAAACAUGAGGAUCACCCAUGUAGAAGGCCGAAAAA,0.0193 µM,0.0179 µM,–,–
CCAAGAAUAGGAUAUACACCGUGUCAGCUUUUAUAUAUCGCACAUGAGGAUCACCCAUGUAGAAGGGUUCUCUC,0.676 µM,0.564 µM,–,–
CCACGUCUCAUUAACAUGAGGAUCACCCAUGUCAAAAGACAUGAGGAUAUGGAUCCUAAUUGGAUCCAGAAGGCAUGGACGUGG,–,–,0.516 µM,0.0594 µM
CCAGAGAUAUGAGGAUAUCGAGUGGAAUACACUCGAGAAGGCAUGUGAAAACAUGAGGAUCACCCAUGUAUGAUCUACUCUGGA,–,–,0.0522 µM,0.0244 µM
CCAGAGAUAUGAGGAUAUCGAGUGGAAUACACUCGAGAAGGCAUGUGAAAACAUGAGGAUCACCCAUGUGAUCAAUACUCUGGA,–,–,0.176 µM,0.0277 µM
CCAGAUAUGUGAGGAUAUAUAGUGGAAUACACUAUAGAAGGUAUGUGAGAACAUGAGGAUCACCCAUGUCAUUGGAUAUCUGGA,–,–,0.0335 µM,0.0381 µM
CCAGCGAGUGUGAGGAUAUGCUGGUCCUUGGAUCAGCAGAAGGCACAUGAGGAUCACCCAUGUGAGGACGUUGG,0.0282 µM,0.248 µM,–,–
CCAGCGUGUGUGAGGAUAUGCUGGUCCUUGGAUCAGCAGAAGGCACAUGAGGAUCACCCAUGUGAGAGCGUUGG,0.0196 µM,0.0861 µM,–,–
CCAGGCAGUGUGAGGAUAUGCUGGUGCUUGCAUCAGCAGAAGGCACAUGAGGAUCACCCAUGUGAAGAGCUUGG,0.0276 µM,0.131 µM,–,–

Sequence,apparent Kd [1],apparent Kd [2],apparent Kd [3],apparent Kd [4]
CCAUAAAAGAUCCAAAAUUACAACAUGAGGAUCACCCAUGUGCAGGAUAUCGUGAAAGUAAAAUACGAGAAGGGCAAAAACUGC,0.44 µM,0.454 µM,–,–
CCAUAUAACUGAGGAUAUGAUCACCACUAACAUUCAGAAGGCAGACAUGAGGAUCACCCAUGUGAUUUCUCAAUAUUAUACAUC,0.572 µM,0.363 µM,–,–
CCAUCGUGUGUGAGGAUAUGCUGGUCCUUGGAUCAGCAGAAGGCACAUGAGGAUCACCCAUGUGAAAACGAUGG,0.0179 µM,0.0564 µM,–,–
CCAUGCAUAGCGAUAUGAUCGAGAGAUCAUGUCGCUAAAUUUAGAAGGACAUGAGGAUCACCCAUGUAGGAUAUGGGAGCAUGC,–,–,0.0584 µM,0.0178 µM
CCAUGGCAUGUAGGAUAUAUCUGACAAAGUCAGAUAGAAGGACAUGAGGAUCACCCAUGUAAACCGAAAGGAACAUAGCCAUGG,0.00636 µM,0.00696 µM,–,–
CCAUGUUAGCAGGAUAUGCAAUUAUUCUUUUACGCAGAAGGGCUUACAUGAGGAUCACCCAUGUAACAUUUCAU,0.0184 µM,0.0779 µM,–,–
CCAUUCAGAGGAUAUGCGCAUAGAUAAGACUUUUUUUCUUAACAUGAGGAUCACCCAUGUAGAAGGCUGUACCC,0.0216 µM,0.0194 µM,–,–
CCCAGGUCAUCUCCCGGGAACAACAUGAGGAUCACCCAUGUCUAGGAUAUCCACCAGUCAAUAAAGGAGAAGGAGACGGUGGUU,0.0293 µM,0.0319 µM,–,–
CCCAUGUGUGUGAGGAUAUGGUCAGUCAUACUCGGCCAGAAGGCACAUGAGGAUCACCCAUGUGGCCUCUCAUC,0.017 µM,0.0178 µM,–,–
CCCGCAACAUGAGGAUCACCCAUGUAGGAUAUCGCUAUUGUAAUCAUGAAACAUGAUUACAAUAGCGAGAAGGACAUAUGCGGG,0.00677 µM,0.0104 µM,–,–
CCCGGGCCUGUGAGGAUAUCGGGCCCGAAAGGGUUUGAGAAGGCACAUGAGGAUCACCCAUGUAAGGGUUUGGG,0.0338 µM,0.0247 µM,–,–
CCCGGGUUUGUGAGGAUAUUGGGCCCGAAAGGGCCCGAGAAGGCACAUGAGGAUCACCCAUGUAAGGGCCCGGG,0.0258 µM,0.0264 µM,–,–
CCCGGUCGAGCAGGAUAUAGACCGCGUGCAUUUCCCUCAGAUUGAGACAUGAGGAUCACCCAUGUCUAGAAGGGUUCACCGAAA,0.00583 µM,0.00693 µM,–,–
CCCGUGUGUUAAGGAUAUGGCAGGCGCGUUGAACCAGAAGGUAGCACAUGAGGAUCACCCAUGUGAAUGCUCACGACUCGAGCA,0.0401 µM,0.0236 µM,–,–
CCCUCACAUGAGGAUCACCCAUGUCAGGAUAUGCGCGGCCAAAAGGGCUGCUAAGGCAGCAGAAGGGACGUGAA,0.0159 µM,0.0195 µM,–,–
CCCUGAGACCGGUUAAUUGGCUGAUAGGAUAUCCUCGGACAUGAGGAUCACCCAUGUUAACUAUUGGAGAAGGGUCAGCGAAAG,–,–,0.448 µM,0.216 µM
CCGACGAAAAUCGGGCUACAUGAGGAUCACCCAUGUGCUUCACAGGAUAUGGUACGUAGUGAGUUCCAGAAGGGUGAUUAAUCU,–,–,0.205 µM,0.129 µM
CCGACGUCAGGAUAUCUGAUGUCUAACUUCGGUUAGACAUCAGAGAAGGGACAUGAGGAUCACCCAUGUCGGAG,0.029 µM,0.0528 µM,–,–
CCGCAUAAGCAGGAUAUCGUAUCGGAAACGAUACGAGAAGGGUUAACAUGAGGAUCACCCAUGUUCCUUAACGG,0.0179 µM,0.0182 µM,–,–

Sequence,apparent Kd [1],apparent Kd [2],apparent Kd [3],apparent Kd [4]
CCGCCAAUCGAGAAGGGCCCAUGUGCUACGUCGGCAGGAUAUCGACAUGAGGAUCACCCAUGUUGGCGAUCCUUUUUGGCGAAC,0.149 µM,0.108 µM,–,–
CCGCUAAUAGGAUAUACAUGAGGAUCACCCAUGUCACUCUUCAUUGGUGUCUCUUCAAGUAGAAGGGUUGCUCA,0.0285 µM,0.0281 µM,–,–
CCGGAAAUACAGGAUAUAGGAGUCAAUAGACUCCUAGAAGGGUAUACAUGAGGAUCACCCAUGUGUCCUACCGG,0.035 µM,0.0356 µM,–,–
CCGGCGUCAGGAUAUCCAAUAUAUGACAUGAGGAUCACCCAUGUUUCCACUCGUACCUCCGGAGAAGGGACGAAUA,0.0281 µM,0.0245 µM,–,–
CCGUCCUGAGGAUAUCCACCCUCAUACAUGAGGAUCACCCAUGUUCACCUUUGGGUUCCCGGAGAAGGCAGUUUUC,0.0802 µM,0.109 µM,–,–
CCUAAGCGAGGAUAUACAUGAGGAUCACCCAUGUCCGCGUUCAUGAGGUUAAGAUCUUGUAGAAGGCGCCAAAA,0.033 µM,0.161 µM,–,–
CCUAAGGACACAGGAUAUAGCGUGGUGGGUGGGCUCCAACGACGAGCGGCGCUAGAAGGGUGACCACAUGAGGAUCACCCAUGU,–,–,0.668 µM,0.205 µM
CCUAGAUAGGGAGGAUAUCACAACCAUCCCGGCGAUCCAACUACAUGAGGAUCACCCAUGUGGUGUGAGAAGGCCCAGUAAUAG,0.143 µM,0.0786 µM,–,–
CCUCAUAUUUAGGAUAUGAUUGGUAAUUAUUAGUUAGAAGGAGGUACAUGAGGAUCACCCAUGUAAUAUUUAAA,0.0215 µM,0.0212 µM,–,–
CCUCAUUGGCAGGAUAUCAGCACUAACGUGGUAUGAGAAGGGUCGACAUGAGGAUCACCCAUGUCAAUUGUCUG,0.0312 µM,0.122 µM,–,–
CCUCCACAUGAGGAUCACCCAUGUCAGGAUAUCGUGUGUGCGUUUUCGGUCUUUCGCGCGAGAAGGGACGACUG,0.0302 µM,0.033 µM,–,–
CCUCCGUAUUAGGAUAUCGUCCCGGAAACGGGACGAGAAGGAAUAACAUGAGGAUCACCCAUGUUAACGUGAUG,0.0188 µM,0.0467 µM,–,–
CCUCGGUUAGGAUAUGGAUGGUCACCCUGCGGUGUACCGCUCCAGAAGGGACAUGAGGAUCACCCAUGUUACGC,0.106 µM,0.338 µM,–,–
CCUCUACAUGAGGAUCACCCAUGUGAGGAUAUCUCGGAGCAGCCACUUAAGGCGCUCCAGAGAAGGCACGUGUA,0.0196 µM,0.0288 µM,–,–
CCUCUGUUAGGAUAUCUUUUGUUCGCCGUAGGUCGGAUCAUGGAGAAGGGACAUGAGGAUCACCCAUGUUUACC,0.0297 µM,0.0562 µM,–,–
CCUUACACCGAGAAGGGCACGUAUUGAAGAGGGUGCCAGGAACAUCACAUGAGGAUCACCCAUGUGCAGGAUAUCGGCAGGAAC,0.00978 µM,0.0223 µM,–,–
CCUUUCGGUGUCAGGAUAUACUGCGCCUGGCGCAAGUAGAAGGGACAUGAGGAUCACCCAUGUAGCGGGACCGA,0.0737 µM,0.0819 µM,–,–
CCUUUGAAGAUCCAAAAUUUCGACAUGAGGAUCACCCAUGUGCAGGAUAUCGUGCCAGUGAUGUACGAGAAGGGCAGACUCUGC,0.132 µM,0.158 µM,–,–
